pIC50: −log10 of the molar value.
How the values were obtained:
[1] = biological target: T1, Cytochrome P450 11B2, mitochondrial (Homo sapiens, UniProt P19099); experiment: Inhibition of human CYP11B2 expressed in V79 cells assessed as aldosterone level after 3 hrs by HTRF assay in presence of 125 nM 11-deoxycorticosterone; format: cell-based
T1 sequence (P19099 whole entry): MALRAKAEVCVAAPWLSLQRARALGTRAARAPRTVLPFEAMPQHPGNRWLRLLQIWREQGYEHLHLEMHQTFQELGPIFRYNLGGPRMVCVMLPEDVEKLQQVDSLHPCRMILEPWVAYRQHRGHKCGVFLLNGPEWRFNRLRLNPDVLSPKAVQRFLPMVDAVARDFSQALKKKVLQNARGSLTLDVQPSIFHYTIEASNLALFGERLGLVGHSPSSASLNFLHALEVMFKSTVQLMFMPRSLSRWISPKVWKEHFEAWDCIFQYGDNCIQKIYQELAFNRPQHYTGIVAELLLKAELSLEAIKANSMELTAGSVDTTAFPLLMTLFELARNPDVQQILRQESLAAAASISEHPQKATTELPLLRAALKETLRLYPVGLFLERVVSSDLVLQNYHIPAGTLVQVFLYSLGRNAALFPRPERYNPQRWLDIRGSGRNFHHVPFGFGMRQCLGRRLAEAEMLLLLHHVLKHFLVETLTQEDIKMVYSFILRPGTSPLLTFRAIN

[2] = biological target: T2, Cytochrome P450 11B1, mitochondrial (Homo sapiens, UniProt P15538); experiment: (§1) Inhibition of human CYP11B1 expressed in V79 cells assessed as cortisol level after 3 hrs by HTRF assay in presence of 250 nM 11-deoxycortisol; format: cell-based
T2 sequence (P15538 whole entry): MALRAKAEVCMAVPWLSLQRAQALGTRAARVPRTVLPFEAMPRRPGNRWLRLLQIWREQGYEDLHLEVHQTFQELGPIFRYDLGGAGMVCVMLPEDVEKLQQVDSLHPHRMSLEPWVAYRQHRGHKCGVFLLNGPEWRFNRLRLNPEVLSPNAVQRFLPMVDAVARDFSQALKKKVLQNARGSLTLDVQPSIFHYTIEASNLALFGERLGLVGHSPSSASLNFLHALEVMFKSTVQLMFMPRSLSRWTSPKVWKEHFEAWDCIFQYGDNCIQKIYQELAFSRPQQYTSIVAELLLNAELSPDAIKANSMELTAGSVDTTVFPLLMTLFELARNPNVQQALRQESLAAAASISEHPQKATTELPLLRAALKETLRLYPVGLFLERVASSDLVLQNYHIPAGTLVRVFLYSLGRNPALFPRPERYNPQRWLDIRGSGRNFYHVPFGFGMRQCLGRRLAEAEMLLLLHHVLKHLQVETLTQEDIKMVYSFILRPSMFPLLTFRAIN

Homo sapiens = organism: Homo sapiens; experiment: Selectivity index, ratio IC50 for human CYP11B1 to IC50 for human CYP11B2
In short: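 Ratio of human CYP11B1 IC50 to human CYP11B2 IC50; each IC50 calculated from n ≥ 2 determinations.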

[3] = biological target: T3, Steroid 17-alpha-hydroxylase/17,20 lyase (Homo sapiens, UniProt P05093); experiment: Inhibition of human CYP17 expressed in COS7 cells assessed as DHEA level after 3 hrs by EIA assay in presence of 360 nM 17-hydroxypregnenolone; format: cell-based, COS-7
T3 sequence (P05093 whole entry): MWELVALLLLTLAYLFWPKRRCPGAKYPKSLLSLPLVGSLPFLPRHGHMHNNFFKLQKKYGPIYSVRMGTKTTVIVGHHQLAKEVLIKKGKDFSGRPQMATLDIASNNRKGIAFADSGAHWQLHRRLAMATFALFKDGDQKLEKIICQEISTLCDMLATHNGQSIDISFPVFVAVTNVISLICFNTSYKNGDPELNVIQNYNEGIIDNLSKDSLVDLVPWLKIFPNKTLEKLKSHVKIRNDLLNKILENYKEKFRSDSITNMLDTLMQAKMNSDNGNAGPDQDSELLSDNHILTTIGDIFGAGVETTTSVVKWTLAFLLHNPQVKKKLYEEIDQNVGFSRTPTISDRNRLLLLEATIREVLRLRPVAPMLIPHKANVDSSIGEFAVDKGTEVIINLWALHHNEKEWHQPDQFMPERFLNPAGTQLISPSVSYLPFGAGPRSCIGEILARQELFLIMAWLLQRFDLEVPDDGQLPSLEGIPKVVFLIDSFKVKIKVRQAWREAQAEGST

Aromatase = biological target: T4, Aromatase (Homo sapiens, UniProt P11511); experiment: Inhibition of human CYP19
T4 sequence (P11511 whole entry): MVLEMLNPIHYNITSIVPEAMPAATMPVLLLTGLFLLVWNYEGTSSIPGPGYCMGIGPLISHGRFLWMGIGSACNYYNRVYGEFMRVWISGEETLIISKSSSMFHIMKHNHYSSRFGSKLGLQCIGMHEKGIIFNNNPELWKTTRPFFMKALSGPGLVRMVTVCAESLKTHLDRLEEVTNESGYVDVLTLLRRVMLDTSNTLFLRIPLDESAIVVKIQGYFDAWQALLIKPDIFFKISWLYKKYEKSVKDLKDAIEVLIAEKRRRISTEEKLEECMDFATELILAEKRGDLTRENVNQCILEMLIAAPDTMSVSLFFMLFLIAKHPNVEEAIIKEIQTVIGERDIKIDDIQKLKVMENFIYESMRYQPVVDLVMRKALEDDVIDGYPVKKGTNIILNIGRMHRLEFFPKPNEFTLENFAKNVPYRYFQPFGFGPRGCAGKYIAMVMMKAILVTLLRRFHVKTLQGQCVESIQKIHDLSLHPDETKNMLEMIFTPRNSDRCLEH

Cytochrome P450 3A4 = Cytochrome P450 3A4 (Homo sapiens, UniProt P08684); experiment: Inhibition of human CYP3A4; format: ADME
Rattus norvegicus = experiment: Dose normalized AUC in Sprague-Dawley rat at 2 mg/kg, po administered through gavage; format: ADME, organism-based; conditions: in vivo
[4] = Oral bioavailability in Sprague-Dawley rat at 2 mg/kg administered through gavage; format: ADME, organism-based; conditions: in vivo
[5] = Half life in Sprague-Dawley rat at 2 mg/kg, po administered through gavage by LC/MS/MS method; format: ADME, organism-based; conditions: in vivo
[6] = Intrinsic clearance in Sprague-Dawley rat liver microsomes by LC/MS method; format: ADME; conditions: read-out: CLH
[7] = Plasma clearance in Sprague-Dawley rat at 2 mg/kg, po administered through gavage by LC/MS/MS method; format: ADME, organism-based
[8] = Lipophilicity, log D of the compound by HPLC; format: physicochemical
In short: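 Lipophilicity determined experimentally by HPLC.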

[9] = Inhibition of rhesus monkey CYP11B2 expressed in V79 cells assessed as aldosterone level after 3 hrs by HTRF assay in presence of 125 nM 11-deoxycorticosterone; format: cell-based; conditions: Macaca mulatta, V79, 3 h
[10] = biological target: T5, Cytochrome P450 11B2, mitochondrial (Rattus norvegicus, UniProt P30099); experiment: Inhibition of rat CYP11B2 expressed in V79 cells assessed as aldosterone level after 3 hrs by HTRF assay in presence of 500 nM 11-deoxycorticosterone; format: cell-based; conditions: v79, 3 h
T5 sequence (P30099 whole entry): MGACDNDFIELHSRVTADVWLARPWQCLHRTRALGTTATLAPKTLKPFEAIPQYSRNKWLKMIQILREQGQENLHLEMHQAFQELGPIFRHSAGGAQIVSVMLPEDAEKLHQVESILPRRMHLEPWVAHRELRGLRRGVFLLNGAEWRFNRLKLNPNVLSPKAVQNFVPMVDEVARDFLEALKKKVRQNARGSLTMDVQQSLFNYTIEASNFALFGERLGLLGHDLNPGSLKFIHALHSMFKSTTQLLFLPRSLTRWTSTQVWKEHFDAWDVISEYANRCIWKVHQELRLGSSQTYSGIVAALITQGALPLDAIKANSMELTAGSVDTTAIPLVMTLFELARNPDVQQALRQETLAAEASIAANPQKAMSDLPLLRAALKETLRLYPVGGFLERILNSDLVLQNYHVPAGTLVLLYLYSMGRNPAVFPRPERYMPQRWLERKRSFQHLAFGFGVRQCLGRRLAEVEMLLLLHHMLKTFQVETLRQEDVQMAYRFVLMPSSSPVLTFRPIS

CYP11B1 = biological target: T6, CYP11B1 (Homo sapiens, UniProt P15538); experiment: as §1; format: cell-based; conditions: human, V79 cells expressing human CYP11B1, probe 11-deoxycortisol (250 nM)
T6 sequence (P15538 whole entry): T2 sequence (P15538 whole entry)

Cytochrome P450 3A4, sequence (P08684 whole entry): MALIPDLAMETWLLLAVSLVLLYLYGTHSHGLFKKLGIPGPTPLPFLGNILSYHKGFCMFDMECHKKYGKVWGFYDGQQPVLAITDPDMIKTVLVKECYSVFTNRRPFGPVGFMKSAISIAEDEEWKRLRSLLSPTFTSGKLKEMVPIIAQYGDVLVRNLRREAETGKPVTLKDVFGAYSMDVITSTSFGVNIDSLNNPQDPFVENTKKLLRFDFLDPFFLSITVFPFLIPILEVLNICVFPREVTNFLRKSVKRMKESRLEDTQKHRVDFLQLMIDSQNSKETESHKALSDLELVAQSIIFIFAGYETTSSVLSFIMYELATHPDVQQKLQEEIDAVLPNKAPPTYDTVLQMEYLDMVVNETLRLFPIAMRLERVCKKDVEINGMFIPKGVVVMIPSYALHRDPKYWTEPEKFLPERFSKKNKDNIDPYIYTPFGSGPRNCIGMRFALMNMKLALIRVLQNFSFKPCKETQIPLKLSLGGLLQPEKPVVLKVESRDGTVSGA

| Structure (SMILES) | pIC50 [1] | pIC50 [2] | Ratio IC50 (Homo sapiens) | further results |
| --- | --- | --- | --- | --- |
| c1ccc(-c2nnc3n2-c2ccc(-c4cccnc4)cc2CC3)cc1 | 6.99 | 5.87 | 13 | pIC50 [3]: 7.08; pIC50 (Aromatase): 7.68; pIC50 (Cytochrome P450 3A4): 4.44 |
| COC(=O)c1cncc(-c2ccc3c(c2)CCc2nnc(C)n2-3)c1 | 7.24 | 5.66 |  | pIC50 [3]: < 5.00; pIC50 (Aromatase): < 5.00; pIC50 (Cytochrome P450 3A4): < 4.30 |
| CNC(=O)c1cncc(-c2ccc3c(c2)CCc2nnc(C)n2-3)c1 | < 5.08 | < 5.08 |  |  |
| FC(F)(F)c1nnc2n1-c1ccc(-c3cccnc3)cc1CC2 | 6.30 | < 5.08 | > 16 |  |
| Cc1nnc2n1-c1ccc(-c3cccnc3)cc1CC2 | 6.37 | < 5.00 | > 24 | AUC/dose (Rattus norvegicus): 0.1 µM·kg·h/mg; bioavailability [4]: 6%; half-life [5]: 12 min; CLint scaled [6]: 55 mL/min/kg; CL/F [7]: 38 mL/min/kg |
| Cc1nnc2n1-c1ccc(-c3cncc(C(C)(C)O)c3)cc1CC2 | 6.55 | < 5.08 | > 29 | logD [8]: 0.6; AUC/dose (Rattus norvegicus): 0.19 µM·kg·h/mg; pIC50 [9]: 7.47; bioavailability [4]: 19%; half-life [5]: 90 min; CLint scaled [6]: < 20 mL/min/kg; CL/F [7]: 50 mL/min/kg; inhibition (INH) [10]: Active |
| C[C@](O)(c1cncc(-c2ccc3c(c2)CCc2nnc(C(F)(F)F)n2-3)c1)C(F)(F)F | 6.34 | 6.05 | 2 | logD [8]: 2.2 |
| Cc1nnc2n1-c1ccc(-c3cncc(S(C)(=O)=O)c3)cc1CC2 | < 5.08 | < 5.08 |  |  |
| Cc1nnc2n1-c1ccc(-c3cncc(C(F)(F)F)c3)cc1CC2 | 6.31 | < 5.00 |  |  |
| COC(C)(C)c1cncc(-c2ccc3c(c2)CCc2nnc(C)n2-3)c1 | 7.72 | 6.66 |  | AUC/dose (Rattus norvegicus): 0.03 µM·kg·h/mg; pIC50 [9]: 8.52; bioavailability [4]: 10%; half-life [5]: 18 min; CLint scaled [6]: 107 mL/min/kg; pIC50 [3]: < 5.00; pIC50 (Aromatase): 4.95; pIC50 (Cytochrome P450 3A4): < 4.30; CL/F [7]: 177 mL/min/kg; inhibition (INH) [10]: Active |
| c1cncc(-c2ccc3c(c2)CCc2nnc(C4CCCCC4)n2-3)c1 | 5.62 | < 5.08 | > 3 |  |
| Cc1nnc2n1-c1ccc(-c3cncc([C@@](C)(O)C(F)(F)F)c3)cc1CC2 | 6.96 | < 5.08 |  | logD [8]: 1.2 |
| C[C@@](O)(c1cncc(-c2ccc3c(c2)CCc2nnc(C(F)(F)F)n2-3)c1)C(F)(F)F | 6.32 | < 5.08 | > 18 | logD [8]: 2.2 |
| COC(=O)C(C)(C)c1cncc(-c2ccc3c(c2)CCc2nnc(C)n2-3)c1 | 7.72 | 6.50 |  |  |
| Cc1nnc2n1-c1ccc(-c3cncc(F)c3)cc1CC2 | 6.25 | < 5.00 |  |  |
| c1cncc(-c2ccc3c(c2)CCc2nncn2-3)c1 | 6.52 | < 5.00 | > 33 |  |
| Cc1nnc2n1-c1ccc(-c3cncc(S(=O)(=O)c4ccccc4)c3)cc1CC2 | 7.40 | 5.82 |  |  |
| c1cncc(-c2ccc3c(c2)CCc2nnc(C4CC4)n2-3)c1 | 6.31 | < 5.00 | > 21 |  |
| Cc1nnc2n1-c1ccc(-c3cncc4ccccc34)cc1CC2 | 8.30 |  |  | AUC/dose (Rattus norvegicus): 0.27 µM·kg·h/mg; bioavailability [4]: 75%; half-life [5]: 24 min; IC50 at 3 h (CYP11B1): 407 nM; CLint scaled [6]: 33 mL/min/kg; CL/F [7]: 150 mL/min/kg |
| Cc1nnc2n1-c1ccc(-c3cncc(C(=O)N(C)C)c3)cc1CC2 | < 5.08 | < 5.08 |  |  |

Source: ChEMBL document CHEMBL3621164, “Discovery of Triazole CYP11B2 Inhibitors with in Vivo Activity in Rhesus Monkeys” (ACS Med Chem Lett, 2015)
